Test results: ChEMBL document CHEMBL1128482, “Syntheses, calcium channel agonist-antagonist modulation activities, and voltage-clamp studies of isopropyl 1,4-dihydro-2,6-dimethyl-3-nitro-4-pyridinylpyridine-5-carboxylate racemates and enantiomers” (J Med Chem, 1995)
Values belong to the molecule of their own block, whether it stands above or below them.

Columns and labels:
Cavia porcellus [1] = organism: Cavia porcellus; test: Calcium channel agonist activity in guinea pig ileum longitudinal smooth muscle (GPILSM) at 10e-7 M; assay type: functional, organism-based
Cavia porcellus [2] = organism: Cavia porcellus; test: Calcium channel agonist activity in guinea pig left atrium (GPLA) at 10e-7 M; assay type: functional; settings: Cardiac atrium
In short: (§1)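 Isolated guinea pig left atrium: positive inotropic response was taken as the percentage increase in contractile force over the tissue's basal force measured without test compound.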

Cavia porcellus [3] = organism: Cavia porcellus; test: Calcium channel antagonist activity in guinea pig ileum longitudinal smooth muscle (GPILSM) at 10e-7 M; assay type: functional, organism-based
Cavia porcellus [4] = organism: Cavia porcellus; test: Calcium channel agonist activity in guinea pig ileum longitudinal smooth muscle (GPILSM) at 10e-6 M; assay type: functional, organism-based
Cavia porcellus [5] = organism: Cavia porcellus; test: Calcium channel agonist activity in guinea pig left atrium (GPLA) at 10e-8 M; settings: Cardiac atrium
Cavia porcellus [6] = organism: Cavia porcellus; test: Calcium channel agonist activity in guinea pig left atrium (GPLA) at 10e-9 M; settings: Cardiac atrium
Cavia porcellus [7] = organism: Cavia porcellus; test: Calcium channel agonist activity in guinea pig left atrium (GPLA) at 10e-6 M; assay type: functional; settings: Cardiac atrium; in short: as §1
Cavia porcellus [8] = organism: Cavia porcellus; test: Calcium channel agonist activity in guinea pig left atrium (GPLA) at 10e-8 M; assay type: functional; settings: Cardiac atrium; in short: as §1
Cavia porcellus [9] = organism: Cavia porcellus; test: Calcium channel antagonist activity in guinea pig ileum longitudinal smooth muscle (GPILSM) at 10e-6 M; assay type: functional, organism-based
Cavia porcellus [10] = organism: Cavia porcellus; test: Calcium channel agonist activity in guinea pig ileum longitudinal smooth muscle (GPILSM) at 10e-5 M; assay type: functional, organism-based
Cavia porcellus [11] = organism: Cavia porcellus; test: Calcium channel agonist activity in guinea pig left atrium (GPLA) at 10e-5 M; assay type: functional; settings: Cardiac atrium; in short: as §1

EC50 (Cavia porcellus [1]): 0.23 µM
EC50 (Cavia porcellus [2]): 0.77 µM
SMILES: COC(=O)C1=C(C)NC(C)=C([N+](=O)[O-])C1c1ccccc1C(F)(F)F (centres undefined)

IC50 (Cavia porcellus [3]): 0.207 µM
EC50 (Cavia porcellus [4]): 5.27 µM
EC50 (Cavia porcellus [5]): 0.0458 µM
EC50 (Cavia porcellus [6]): 0.00446 µM
SMILES: CC1=NC(C)=C([N+](=O)[O-])C(c2ccccn2)/C1=C(\O)OC(C)C (centres undefined)

EC50 (Cavia porcellus [7]): 9.67 µM
EC50 (Cavia porcellus [8]): 0.0458 µM
IC50 (Cavia porcellus [9]): 4.87 µM
EC50 (Cavia porcellus [4]): 5.27 µM
SMILES: CC1=NC(C)=C([N+](=O)[O-])C(c2ccccn2)/C1=C(\O)OC(C)C (racemic)

EC50 (Cavia porcellus [10]): 48 µM
EC50 (Cavia porcellus [11]): 28.5 µM
SMILES: CC1=NC(C)=C([N+](=O)[O-])C(c2cccnc2)/C1=C(\O)OC(C)C (racemic)

EC50 (Cavia porcellus [10]): 35 µM
EC50 (Cavia porcellus [7]): 8.05 µM
SMILES: CC1=NC(C)=C([N+](=O)[O-])C(c2ccncc2)/C1=C(\O)OC(C)C (racemic)
